The source made the active and inactive calls. No cut-off for these calls is given here.
What was measured:
dengue virus type 2 [1] = test: Antiviral activity against eGFP-fused Dengue virus 2 infected in human BE(2)-C cells assessed as viral infection level by measuring intensity of eGFP emission from infected cells at 3.13 uM incubated for 24 hrs relative to control; assay type: functional
Outline: (§1)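 BE(2)C cells, in RPMI 1640 with 10% FBS, were infected with DENV-2-eGFP reporter virus (MOI 1) for 24 h with or without compound, using DMSO as solvent control. Cells were fixed in 4% paraformaldehyde and stained with Hoechst, then imaged by high-content analysis. eGFP intensity per cell number is given as % of solvent control. Values are means of 3 experiments.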

[2] = Cytotoxicity against human BE(2)-C cells assessed as cell proliferation at 6.25 uM incubated overnight by XTT assay relative to control; assay type: cell-based; conditions: read-out: Activity
dengue virus type 2 [3] = test: Antiviral activity against eGFP-fused Dengue virus 2 infected in human BE(2)-C cells assessed as viral infection level by measuring intensity of eGFP emission from infected cells at 1.56 uM incubated for 24 hrs relative to control; assay type: functional; outline: as §1
[4] = biological target: Calcium/calmodulin-dependent protein kinase type II subunit alpha (Homo sapiens, UniProt Q9UQM7); test: Inhibition of human CaMKIIalpha using calmodulin and syntide-2 incubated for 15 mins by ELISA
Sequence of Calcium/calmodulin-dependent protein kinase type II subunit alpha (Q9UQM7 whole entry): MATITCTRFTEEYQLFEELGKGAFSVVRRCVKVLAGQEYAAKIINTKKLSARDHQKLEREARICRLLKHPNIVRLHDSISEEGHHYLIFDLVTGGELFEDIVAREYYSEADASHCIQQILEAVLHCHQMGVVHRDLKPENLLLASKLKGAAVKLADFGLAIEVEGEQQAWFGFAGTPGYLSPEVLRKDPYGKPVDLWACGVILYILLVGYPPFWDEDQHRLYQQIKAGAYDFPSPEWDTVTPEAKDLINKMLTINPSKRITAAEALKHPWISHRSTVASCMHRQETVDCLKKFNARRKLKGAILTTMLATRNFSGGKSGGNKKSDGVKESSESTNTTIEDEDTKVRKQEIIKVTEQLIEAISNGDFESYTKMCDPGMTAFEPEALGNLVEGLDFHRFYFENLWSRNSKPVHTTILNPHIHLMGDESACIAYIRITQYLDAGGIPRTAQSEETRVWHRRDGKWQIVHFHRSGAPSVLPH

Row | Structure (SMILES) | Activity (dengue virus type 2 [1]) | viability at 6.25 µM [2] | Activity (dengue virus type 2 [3]) | inhibition [4] | IC50 [4]
1 | O=C(CCCN(c1ccccc1)S(=O)(=O)c1ccc(Oc2ccccc2)cc1)C1CCCCCC1 | 73.4% | 95.5% | 74.7% | – | –
2 | O=C(CCCN(c1ccccc1)S(=O)(=O)c1ccc(OC(F)(F)F)cc1)C1CCCC1 | 118.2% | 92.4% | 102.6% | – | –
3 | COc1ccc(S(=O)(=O)N(CCCC(O)c2ccc(F)cc2)c2ccccc2)cc1 (configuration not stated) | 48.5% | 76.3% | 59.4% | Active | –
4 | COc1ccc(S(=O)(=O)N(C)CCCC(=O)c2ccc(F)cc2)cc1 | 100.9% | 106% | 100% | – | –
5 | COc1ccc(S(=O)(=O)N(CCCC(=O)C2CCCCCC2)C2CCCCC2)cc1 | 65.7% | 97.5% | 85.7% | – | –
6 | COc1ccc(S(=O)(=O)N(CCCC(=O)c2ccc(F)cc2)c2ccccc2)cc1 | 39.3% | 56.1% | 55.9% | – | –
7 | Cc1ccc(S(=O)(=O)N(CCCC(=O)C2CCCCCC2)c2ccccc2)cc1 | 76.9% | 99.5% | 93.9% | – | –
8 | COc1ccc(S(=O)(=O)N(CCCC(C)=O)c2ccccc2)cc1 | 100.8% | 106% | 92.8% | – | –
9 | COc1ccc(S(=O)(=O)N(CCCC(=O)C2CCCCC2)c2ccccc2)cc1 | 63.3% | 107% | 68.9% | – | –
10 | COc1ccc(S(=O)(=O)NCCCC(=O)c2ccc(F)cc2)cc1 | 122.6% | 106% | 110.1% | Active | –
11 | COc1ccc(S(=O)(=O)N(CCO)c2ccccc2CN(C)C/C=C/c2ccc(Cl)cc2)cc1 | 14.5% | 84.3% | 30.5% | – | –
12 | COc1ccc(S(=O)(=O)N(CCCC(=O)C2CCCC2)c2ccccc2)cc1 | 25.1% | – | 34.6% | – | –
13 | COc1ccc(S(=O)(=O)N(CCCC(=O)C2C3CC4CC(C3)CC2C4)c2ccccc2)cc1 (configuration not stated) | 51.1% | 96.7% | 57.3% | – | –
14 | COc1ccc(S(=O)(=O)N(CCCC(=O)C2CCCCCC2)c2ccc(C3CCCCC3)cc2)cc1 | 13.8% | – | 36.1% | – | –
15 | COc1ccc(S(=O)(=O)N(CCCC(=O)C2CCCCCC2)c2ccc3c(c2)CCCC3)cc1 | 21.5% | 104% | 87.2% | – | –
16 | COc1ccc(S(=O)(=O)N(CCCC(=O)C2CCC2)c2ccccc2)cc1 | 33% | 93.9% | 42.8% | – | –
17 | CN([C@@H](Cc1ccc(OS(=O)(=O)c2cccc3cnccc23)cc1)C(=O)N1CCN(c2ccccc2)CC1)S(=O)(=O)c1cccc2cnccc12 | 22.3% | 65.7% | 33.5% | – | 1030 nM
